{"data": "Results gathered from unrelated publications", "target": "MAP kinase-interacting serine/threonine-protein kinase 2 (MKNK2, Homo sapiens, UniProt Q9HBH9)", "note": "Protocols differ between the studies behind these lines."}
{"Structure (SMILES)": "Cc1ccc(Nc2nccc(N(C)c3ccc4c(C)n(C)nc4c3)n2)cc1S(N)(=O)=O", "assay": "enzyme activity, inhibitor", "setting": "10 µM", "measurement": "inhibition", "value": "9%"}
{"Structure (SMILES)": "CC1=C(C#N)[C@@H](c2ccc3[nH]nc(C)c3c2)C(C#N)=C(c2ccc(Cl)cc2)N1", "assay": "cell-free assay, competition with immobilised ligand", "setting": "1 µM", "measurement": "remaining binding", "value": "90.6%"}
{"Structure (SMILES)": "CCCOc1ccc(OC)c(F)c1C(=O)c1ccc(C(=O)N[C@@H]2CNC[C@H]2NC(=O)c2ccc3[nH]ncc3c2)cc1", "assay": "enzyme activity, inhibitor", "setting": "10 µM", "measurement": "remaining activity", "value": "67%"}
{"Structure (SMILES)": "NS(=O)(=O)c1cc(NC(=O)C2(c3ccccc3Cl)CC2)ccc1Oc1cccc(Cl)c1", "assay": "cell-free assay, competition with immobilised ligand", "setting": "1 µM", "measurement": "remaining binding", "value": "100%"}
{"Structure (SMILES)": "CNC(=O)c1cc(Oc2ccc(NC(=O)Nc3ccc(Cl)c(C(F)(F)F)c3)cc2)ccn1", "assay": "enzyme activity, inhibitor", "setting": "10 µM", "measurement": "inhibition", "value": "90%"}
{"Structure (SMILES)": "Nc1nc(Nc2ccc(S(N)(=O)=O)cc2)nn1C(=O)c1c(F)cccc1F", "assay": "cell-free assay", "setting": "0.5 µM", "measurement": "remaining signal", "value": "95.9%"}
{"Structure (SMILES)": "CCN(CC)CCNC(=O)c1c(C)[nH]c(/C=C2\\C(=O)Nc3ccc(F)cc32)c1C", "assay": "enzyme activity, inhibitor", "setting": "0.3 µM", "measurement": "inhibition", "value": "-18%"}
{"Structure (SMILES)": "Cc1c[nH]c2nccc(Oc3c(F)cc(Nc4cc(Cl)nc(N)n4)cc3F)c12", "assay": "cell-free assay, competition with immobilised ligand", "setting": "0.1 µM", "measurement": "remaining binding", "value": "90%"}
{"Structure (SMILES)": "CS(=O)(=O)Nc1cccc(-c2csc(NC(=O)CSc3nc4nccnc4c(=O)n3CCc3ccccc3)n2)c1", "assay": "enzyme activity, inhibitor", "setting": "10 µM", "measurement": "inhibition", "value": "-10%"}
{"Structure (SMILES)": "Cn1c(=O)n(-c2ccc(C(C)(C)C#N)cc2)c2c3cc(-c4cnc5ccccc5c4)ccc3ncc21", "assay": "enzyme activity, inhibitor", "setting": "10 µM", "measurement": "remaining activity", "value": "94%"}
{"Structure (SMILES)": "COc1cc(Nc2cnc(C#N)c(O[C@H](C)CN(C)C)n2)ncc1-c1cnn(C)c1", "assay": "enzyme activity, inhibitor, radiometric", "setting": "1 µM", "measurement": "remaining activity", "value": "98%"}
{"Structure (SMILES)": "CC(C)(C)c1nc2c(s1)c1nc(N)ncc1c1ccc(NS(=O)(=O)c3c(F)cccc3F)c(F)c12", "assay": "enzyme activity, inhibitor, radiometric", "setting": "1 µM", "measurement": "remaining activity", "value": "98%"}
{"Structure (SMILES)": "Nc1nc(NC2CCCCC2)sc1C(=O)c1ccccc1", "assay": "enzyme activity, inhibitor", "setting": "10 µM", "measurement": "remaining activity", "value": "94%"}
{"Structure (SMILES)": "CO[C@@H](C)c1c(Nc2ccc([C@@H](N(C)C(=O)C3CCS(=O)(=O)CC3)C(F)(F)F)cc2)cnc2cc(Cl)nn12", "assay": "cell-free assay, competition with immobilised ligand", "setting": "1 µM", "measurement": "remaining binding", "value": "85%"}
{"Structure (SMILES)": "FC(F)(F)Oc1cccc(-c2cnc3ccc(-c4ccncc4)nn23)c1", "assay": "enzyme activity, inhibitor, radiometric", "setting": "1 µM", "measurement": "activity vs control", "value": "66%"}
{"Structure (SMILES)": "CC(=O)N1CCC(c2ccc(C(=O)NC3=NCCN3)cc2C(F)(F)F)CC1", "assay": "cell-free assay, competition with immobilised ligand", "setting": "1 µM", "measurement": "remaining binding", "value": "100%"}
{"Structure (SMILES)": "O=C1NC(=O)c2cc(Nc3ccc(F)cc3)c(Nc3ccc(F)cc3)cc21", "assay": "cell-free assay", "setting": "0.5 µM", "measurement": "remaining signal", "value": "101%"}
{"Structure (SMILES)": "CN([C@@H]1CCc2c(CC(=O)O)c3ccccc3n2C1)S(=O)(=O)c1ccc(F)cc1", "assay": "cell-free assay, competition with immobilised ligand", "setting": "1 µM", "measurement": "remaining binding", "value": "100%"}
{"Structure (SMILES)": "CC/C(=N\\NC(=O)NCc1cccc(O)c1)c1ccc(O)c(C)c1O", "assay": "enzyme activity, inhibitor", "setting": "0.1 µM", "measurement": "inhibition", "value": "-2.9%"}
{"Structure (SMILES)": "CC(C)c1ccc(NC(=O)c2cccs2)c(-c2nc3ccccc3[nH]c2=O)c1", "assay": "enzyme activity, inhibitor", "setting": "1 µM", "measurement": "activity vs control", "value": "97%"}
{"Structure (SMILES)": "CC(C)(C)C(=O)c1sc(NC2CCCCC2)nc1N", "assay": "enzyme activity, inhibitor", "setting": "10 µM", "measurement": "remaining activity", "value": "96%"}
{"Structure (SMILES)": "Cc1cc(NC(=O)c2cccc3cc(-c4cccc5[nH]nc(N)c45)ccc23)ccc1F", "assay": "enzyme activity, inhibitor", "setting": "0.1 µM", "measurement": "activity vs control", "value": "111%"}
{"Structure (SMILES)": "Cc1ccc(C(=O)Nc2ccc(CN3CCN(C)CC3)c(C(F)(F)F)c2)cc1C#Cc1cnc2cccnn12", "assay": "enzyme activity, inhibitor", "setting": "23.5 nM", "measurement": "remaining activity", "value": "33%"}
{"Structure (SMILES)": "COc1ccc(COc2ccc(Cc3cnc(N)nc3N)cc2OC)cc1", "assay": "cell-free assay", "setting": "0.5 µM", "measurement": "remaining signal", "value": "90.6%"}
{"Structure (SMILES)": "CN1CC(Oc2cnc(C#N)cc2-c2ccn3nc(NC(=O)C4CC4)cc3c2)C1", "assay": "enzyme activity, inhibitor", "setting": "1 µM", "measurement": "inhibition", "value": "5%"}
{"Structure (SMILES)": "Nc1ncnc2occ(-c3ccc(NC(=O)Nc4cc(C(F)(F)F)ccc4F)cc3)c12", "assay": "cell-free assay, inhibitor", "setting": "20 µM", "measurement": "remaining signal", "value": "0%"}
{"Structure (SMILES)": "O=C(NCc1ncc(C(F)(F)F)cc1Cl)c1ccc2c(c1)C1(CCS(=O)(=O)CC1)[C@@H](C1CC1)N2S(=O)(=O)c1ccc(F)cc1", "assay": "cell-free assay, competition with immobilised ligand", "setting": "1 µM", "measurement": "remaining binding", "value": "76%"}
{"Structure (SMILES)": "COc1cc2c(Nc3ccc(Br)cc3F)ncnc2cc1OCC1CCN(C)CC1", "assay": "cell-free assay", "setting": "0.5 µM", "measurement": "remaining signal", "value": "86.9%"}
{"Structure (SMILES)": "CC(C)(O)c1cncc(-c2nc3ccc(F)cc3n2C2CC2)c1", "assay": "cell-free assay, competition with immobilised ligand", "setting": "1 µM", "measurement": "remaining binding", "value": "100%"}
{"Structure (SMILES)": "O=C(Nc1cnn(-c2csc(C(=O)NC3COC3)c2)c1)Nc1ccccc1Cl", "assay": "enzyme activity, inhibitor", "setting": "5 µM", "measurement": "remaining activity", "value": "99.3%"}
{"Structure (SMILES)": "Cc1ncc(C(=O)Nc2ccc(CN3CCN(C)CC3)c(C(F)(F)F)c2)cc1C#Cc1cnc2cccnn12", "assay": "enzyme activity, inhibitor", "setting": "0.123 µM", "measurement": "inhibition", "value": "51%"}
{"Structure (SMILES)": "CC(=O)C1=C(O)C=C2Oc3c(C(N)=O)c(O)cc(O)c3[C@]2(C)C1=O", "assay": "enzyme activity, inhibitor, radiometric", "setting": "10 µM", "measurement": "activity vs control", "value": "0%"}
